Legend:
[1] = Selectivity ratio of pLC50 for mouse primary glial cells to pLC50 for human THLE2 cells; format: ADME, cell-based; conditions: mouse primary glial cells versus THLE2 cells
[2] = biological target: cGMP-specific 3',5'-cyclic phosphodiesterase (Homo sapiens, UniProt O76074); assay: Inhibition of full length recombinant human N-terminal GST-tagged PDE5A1 expressed in baculovirus infected Sf9 cells using cGMP as substrate after 30 mins by HTRF assay
Histone deacetylase 1 = Histone deacetylase 1 (Homo sapiens, UniProt Q13547); assay: Inhibition of full length recombinant human C-terminal His/Flag-tagged HDAC1 expressed in baculovirus infected Sf9 cells using fluorogenic HDAC substrate after 30 mins by fluorescence analysis
How it was run: (§1)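 Full-length human recombinant HDAC1 (0.4 μg/mL final), HDAC2 (1.5 μg/mL), HDAC3/NCOR2 (0.1 μg/mL) or HDAC6 (3.6 μg/mL) with 10 μM fluorogenic acetyl-lysine substrate and 0.1 mg/mL BSA, 1% DMSO, 30 min at 37 °C; lysine developer 20 min at room temperature; fluorescence ex 355/em 460 nm. Vehicle = positive control, no enzyme = negative; IC50 from curve fit.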

Histone deacetylase 2 = Histone deacetylase 2 (Homo sapiens, UniProt Q92769); assay: Inhibition of full length recombinant human C-terminal His-tagged HDAC2 expressed in baculovirus infected Sf9 cells using fluorogenic HDAC substrate after 30 mins by fluorescence analysis; how it was run: as §1
[3] = biological target: T1, Protein deacetylase HDAC6 (Homo sapiens, UniProt Q9UBN7); assay: Inhibition of full length recombinant human N-terminal GST tagged HDAC6 expressed in baculovirus infected Sf9 cells using fluorogenic HDAC substrate after 30 mins by fluorescence analysis; how it was run: as §1
T1 sequence (Q9UBN7 whole entry): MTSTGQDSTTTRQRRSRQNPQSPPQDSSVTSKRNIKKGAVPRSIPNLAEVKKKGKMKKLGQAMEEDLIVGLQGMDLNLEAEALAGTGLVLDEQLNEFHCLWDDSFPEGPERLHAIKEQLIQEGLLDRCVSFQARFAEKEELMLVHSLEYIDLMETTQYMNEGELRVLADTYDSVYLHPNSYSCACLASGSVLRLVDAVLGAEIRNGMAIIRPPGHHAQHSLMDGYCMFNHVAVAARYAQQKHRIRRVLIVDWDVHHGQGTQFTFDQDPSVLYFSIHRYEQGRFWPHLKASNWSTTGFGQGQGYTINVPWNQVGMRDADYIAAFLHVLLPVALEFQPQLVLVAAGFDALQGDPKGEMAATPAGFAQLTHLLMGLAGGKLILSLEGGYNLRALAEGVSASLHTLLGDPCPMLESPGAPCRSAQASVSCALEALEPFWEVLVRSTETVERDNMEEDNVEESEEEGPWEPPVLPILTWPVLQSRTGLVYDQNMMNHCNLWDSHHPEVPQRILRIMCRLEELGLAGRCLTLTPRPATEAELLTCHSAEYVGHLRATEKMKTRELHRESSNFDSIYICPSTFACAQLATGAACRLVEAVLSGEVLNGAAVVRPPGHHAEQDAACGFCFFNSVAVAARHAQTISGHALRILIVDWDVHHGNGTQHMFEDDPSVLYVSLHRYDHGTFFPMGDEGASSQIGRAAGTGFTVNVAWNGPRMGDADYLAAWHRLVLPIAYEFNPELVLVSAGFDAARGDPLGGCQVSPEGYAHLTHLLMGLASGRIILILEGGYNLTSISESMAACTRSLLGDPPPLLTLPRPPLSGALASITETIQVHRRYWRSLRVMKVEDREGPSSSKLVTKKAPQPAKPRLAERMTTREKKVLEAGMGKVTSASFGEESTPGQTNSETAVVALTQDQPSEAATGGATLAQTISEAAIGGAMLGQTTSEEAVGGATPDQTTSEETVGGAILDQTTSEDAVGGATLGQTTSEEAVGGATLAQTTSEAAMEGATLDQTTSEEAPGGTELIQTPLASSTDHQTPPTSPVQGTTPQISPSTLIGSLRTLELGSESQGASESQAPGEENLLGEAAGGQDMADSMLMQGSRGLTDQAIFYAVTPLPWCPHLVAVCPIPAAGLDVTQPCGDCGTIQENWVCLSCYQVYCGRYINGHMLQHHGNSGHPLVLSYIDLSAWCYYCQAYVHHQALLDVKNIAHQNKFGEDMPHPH

[4] = Cytotoxicity against human THLE2 cells assessed as reduction in cell viability after 72 hrs by ATP Vialight assay; format: toxicity, cell-based, THLE-2; conditions: read-out: LC50
How it was run: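 Immortalized human liver THLE-2 cells in BEGM with 0.7 μg/mL phosphoethanolamine, 0.5 ng/mL EGF, antibiotics and 10% FBS, seeded at 10,000 cells/well and left 24 h at 37 °C. Compounds were added at final 0–100 μM in 1% DMSO for 72 h. Cellular ATP was read by luminescence after 45 min lysis.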

[5] = Cytotoxicity against mouse primary glial cells assessed as reduction in cell viability after 72 hrs by luminescence based ATPlite assay; format: toxicity; conditions: read-out: LC50
How it was run: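 Primary neuron/glia cultures from embryonic mouse brain were grown 5 days at 37 °C (5% CO2) to allow neuron formation. Compounds were then added at final 0–100 μM in 1% DMSO for 72 h. Cellular ATP was read by luminescence after 10 min with reagent at room temperature.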

[6] = Passive membrane permeability of the compound at 50 uM after 18 hrs by PAMPA; format: ADME; conditions: read-out: Peff
How it was run: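 PAMPA: 50 μM donor solution in PBS/EtOH 70:30 over PVDF membrane precoated with PBL/dodecane (20 mg/mL); PBS/EtOH acceptor; 18 h at 20 °C without shaking; duplicates; donor and acceptor concentrations by UV absorbance corrected against vehicle.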

[7] = biological target: Histone deacetylase 3/Nuclear receptor corepressor 2 (HDAC3/NCoR2) (Homo sapiens, UniProt O15379); assay: Inhibition of full length recombinant human C-terminal His-tagged HDAC3/N-terminal GST-tagged NCOR2 (395 to 489 residues) expressed in baculovirus infected Sf9 cells using fluorogenic HDAC substrate after 30 mins by fluorescence analysis
[8] = Selectivity ratio of pIC50 for full length recombinant human N-terminal GST tagged HDAC6 expressed in baculovirus infected Sf9 cells to pIC50 for full length recombinant human C-terminal His/Flag-tagged HDAC1 expressed in baculovirus infected Sf9 cells

Sequence of Histone deacetylase 3/Nuclear receptor corepressor 2 (HDAC3/NCoR2) (O15379 whole entry, the tested form may be a part): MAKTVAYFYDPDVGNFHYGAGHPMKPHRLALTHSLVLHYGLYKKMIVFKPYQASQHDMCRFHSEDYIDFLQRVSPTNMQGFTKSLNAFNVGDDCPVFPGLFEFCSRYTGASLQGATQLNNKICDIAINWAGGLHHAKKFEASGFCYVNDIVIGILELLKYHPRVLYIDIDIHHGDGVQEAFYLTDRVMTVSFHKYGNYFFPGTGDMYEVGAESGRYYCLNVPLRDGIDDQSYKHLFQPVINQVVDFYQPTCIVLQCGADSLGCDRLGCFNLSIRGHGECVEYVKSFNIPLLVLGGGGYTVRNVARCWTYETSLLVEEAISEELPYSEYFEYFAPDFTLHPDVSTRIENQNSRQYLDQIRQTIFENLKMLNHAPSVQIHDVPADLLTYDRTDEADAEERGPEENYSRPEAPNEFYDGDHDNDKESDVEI
Sequence of Histone deacetylase 3/Nuclear receptor corepressor 2 (HDAC3/NCoR2) (Q9Y618 whole entry, further chain, the tested form may be a part): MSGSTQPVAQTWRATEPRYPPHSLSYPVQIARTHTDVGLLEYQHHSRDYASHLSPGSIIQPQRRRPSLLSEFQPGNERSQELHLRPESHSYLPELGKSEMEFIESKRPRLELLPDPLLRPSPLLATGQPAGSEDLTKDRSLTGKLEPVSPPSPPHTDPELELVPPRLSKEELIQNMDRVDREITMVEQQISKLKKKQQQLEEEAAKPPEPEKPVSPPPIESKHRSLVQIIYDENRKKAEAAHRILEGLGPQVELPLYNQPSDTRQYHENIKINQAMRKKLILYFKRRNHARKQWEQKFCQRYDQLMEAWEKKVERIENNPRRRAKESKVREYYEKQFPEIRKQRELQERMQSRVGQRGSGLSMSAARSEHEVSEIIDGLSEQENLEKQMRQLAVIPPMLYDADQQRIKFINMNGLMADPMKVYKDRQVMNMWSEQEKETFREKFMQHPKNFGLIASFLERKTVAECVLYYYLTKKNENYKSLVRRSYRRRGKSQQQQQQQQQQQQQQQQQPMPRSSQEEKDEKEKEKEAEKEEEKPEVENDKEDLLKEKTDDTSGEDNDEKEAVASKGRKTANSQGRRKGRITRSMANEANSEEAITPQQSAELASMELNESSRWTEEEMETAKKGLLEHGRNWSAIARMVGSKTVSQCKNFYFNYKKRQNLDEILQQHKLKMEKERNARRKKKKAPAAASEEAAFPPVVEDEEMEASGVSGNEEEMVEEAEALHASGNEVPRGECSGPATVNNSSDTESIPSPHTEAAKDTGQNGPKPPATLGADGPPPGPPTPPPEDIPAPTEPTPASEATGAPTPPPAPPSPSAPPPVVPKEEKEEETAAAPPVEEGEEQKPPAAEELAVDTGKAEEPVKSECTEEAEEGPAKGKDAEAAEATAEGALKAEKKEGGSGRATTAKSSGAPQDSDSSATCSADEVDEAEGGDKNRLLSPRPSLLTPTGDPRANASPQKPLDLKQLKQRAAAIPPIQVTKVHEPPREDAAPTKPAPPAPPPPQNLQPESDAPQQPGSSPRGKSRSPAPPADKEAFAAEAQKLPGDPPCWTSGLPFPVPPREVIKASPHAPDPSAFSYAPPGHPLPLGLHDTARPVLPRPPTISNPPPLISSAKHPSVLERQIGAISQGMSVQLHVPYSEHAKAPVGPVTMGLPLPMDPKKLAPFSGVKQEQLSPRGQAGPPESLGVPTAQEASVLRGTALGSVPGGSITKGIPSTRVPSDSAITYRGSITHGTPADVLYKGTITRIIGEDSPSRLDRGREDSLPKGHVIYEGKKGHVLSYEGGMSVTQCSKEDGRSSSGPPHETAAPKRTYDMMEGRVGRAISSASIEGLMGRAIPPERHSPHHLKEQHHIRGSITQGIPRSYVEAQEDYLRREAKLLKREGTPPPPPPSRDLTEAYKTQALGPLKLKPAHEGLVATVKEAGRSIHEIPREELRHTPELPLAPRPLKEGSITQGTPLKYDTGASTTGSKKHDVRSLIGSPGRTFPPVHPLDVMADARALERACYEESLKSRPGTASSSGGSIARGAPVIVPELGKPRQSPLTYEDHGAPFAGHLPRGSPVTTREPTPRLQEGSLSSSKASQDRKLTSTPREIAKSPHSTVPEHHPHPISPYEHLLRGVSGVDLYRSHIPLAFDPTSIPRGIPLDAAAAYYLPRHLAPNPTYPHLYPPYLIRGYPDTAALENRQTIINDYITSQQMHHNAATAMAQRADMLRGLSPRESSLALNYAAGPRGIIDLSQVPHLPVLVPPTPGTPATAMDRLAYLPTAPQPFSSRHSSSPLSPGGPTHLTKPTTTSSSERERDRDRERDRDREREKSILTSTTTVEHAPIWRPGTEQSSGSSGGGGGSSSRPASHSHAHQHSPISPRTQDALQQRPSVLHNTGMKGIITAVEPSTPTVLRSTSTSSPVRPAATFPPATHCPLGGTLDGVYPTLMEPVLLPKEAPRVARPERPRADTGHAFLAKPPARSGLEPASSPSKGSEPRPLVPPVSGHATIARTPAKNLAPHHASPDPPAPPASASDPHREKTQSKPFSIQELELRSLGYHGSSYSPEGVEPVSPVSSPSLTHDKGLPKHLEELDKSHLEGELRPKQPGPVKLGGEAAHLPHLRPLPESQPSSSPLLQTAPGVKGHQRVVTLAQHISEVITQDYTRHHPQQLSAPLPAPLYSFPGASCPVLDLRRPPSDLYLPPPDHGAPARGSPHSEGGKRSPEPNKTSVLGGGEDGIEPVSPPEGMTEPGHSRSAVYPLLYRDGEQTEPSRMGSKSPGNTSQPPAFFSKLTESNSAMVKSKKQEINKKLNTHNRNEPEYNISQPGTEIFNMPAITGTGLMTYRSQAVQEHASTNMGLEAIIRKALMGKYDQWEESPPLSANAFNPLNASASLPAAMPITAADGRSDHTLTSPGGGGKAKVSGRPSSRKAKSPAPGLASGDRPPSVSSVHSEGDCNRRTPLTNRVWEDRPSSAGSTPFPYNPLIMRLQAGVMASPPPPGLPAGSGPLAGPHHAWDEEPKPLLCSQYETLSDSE
Sequence of Histone deacetylase 2 (Q92769 whole entry): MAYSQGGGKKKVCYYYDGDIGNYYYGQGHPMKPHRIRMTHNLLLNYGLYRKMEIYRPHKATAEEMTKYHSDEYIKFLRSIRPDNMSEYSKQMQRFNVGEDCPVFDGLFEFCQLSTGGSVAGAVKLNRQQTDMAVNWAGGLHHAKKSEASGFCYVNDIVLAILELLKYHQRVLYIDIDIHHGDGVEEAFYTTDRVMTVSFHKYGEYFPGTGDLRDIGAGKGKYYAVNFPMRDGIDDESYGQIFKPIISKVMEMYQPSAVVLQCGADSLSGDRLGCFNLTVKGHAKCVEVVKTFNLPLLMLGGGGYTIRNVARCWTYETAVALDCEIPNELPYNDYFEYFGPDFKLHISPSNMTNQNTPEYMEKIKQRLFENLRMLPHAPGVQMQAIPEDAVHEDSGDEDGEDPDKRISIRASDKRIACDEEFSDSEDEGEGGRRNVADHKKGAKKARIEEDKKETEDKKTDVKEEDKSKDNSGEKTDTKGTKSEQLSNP
Sequence of Histone deacetylase 1 (Q13547 whole entry): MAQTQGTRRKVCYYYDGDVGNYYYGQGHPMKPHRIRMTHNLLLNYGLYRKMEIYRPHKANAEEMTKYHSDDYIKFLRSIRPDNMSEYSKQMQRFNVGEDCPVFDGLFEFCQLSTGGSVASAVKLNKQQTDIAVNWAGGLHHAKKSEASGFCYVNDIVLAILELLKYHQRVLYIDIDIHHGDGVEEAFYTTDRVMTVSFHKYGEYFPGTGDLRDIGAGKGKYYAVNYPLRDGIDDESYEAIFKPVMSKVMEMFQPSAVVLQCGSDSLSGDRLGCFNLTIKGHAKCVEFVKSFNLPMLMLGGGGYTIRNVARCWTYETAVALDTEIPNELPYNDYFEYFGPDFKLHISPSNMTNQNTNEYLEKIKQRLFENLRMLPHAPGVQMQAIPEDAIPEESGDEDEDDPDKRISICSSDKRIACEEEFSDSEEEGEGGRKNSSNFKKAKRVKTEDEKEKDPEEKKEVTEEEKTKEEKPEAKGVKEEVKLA

| SMILES | selectivity ratio [1] | IC50 [2] [nM] | IC50 (Histone deacetylase 1) [nM] | IC50 (Histone deacetylase 2) [nM] | IC50 [3] [nM] | CC50 at 72 h [4] [nM] | CC50 at 72 h [5] [nM] | Papp at 18 h, 50 µM [6] [×10⁻⁶ cm/s] | IC50 [7] [nM] | Ratio pIC50 [8] |
| --- | --- | --- | --- | --- | --- | --- | --- | --- | --- | --- |
| CCCc1nn(C)c2c(=O)[nH]c(-c3cc(S(=O)(=O)Nc4ccc(/C=C/C(=O)NO)cc4)ccc3OCC)nc12 | < 0.4 | 1 | 356 | 1310 | 84 | 27400 | 30300 | 0.23 |  |  |
| CCCc1nn(C)c2c(=O)[nH]c(-c3cc(N4CCC(CC(=O)NO)CC4)ccc3OCC)nc12 | < 0.4 | 65 | 5860 | > 20000 | 1090 | 88700 | > 100000 | 0.49 |  |  |
| CCCc1nn(C)c2c(=O)[nH]c(-c3cc(S(=O)(=O)N4CCN(c5ncc(C(=O)NO)cn5)CC4)ccc3OCC)nc12 | < 0.4 | 3 | 8 | 117 | 268 | 1460 | 2150 | 0.72 | 36 | > 1 |
| CCCc1nn(C)c2c(=O)[nH]c(-c3cc(N(C)C4CCN(c5ncc(C(=O)NO)cn5)CC4)ccc3OCC)nc12 |  | 10 | 25 | 166 | 584 |  |  |  | 43 | > 1 |
| CCCc1nn(C)c2c(=O)[nH]c(-c3cc(Cc4ccc(CCC(=O)NO)cc4)ccc3OCC)nc12 |  | 13 | 2420 | > 20000 | 2350 |  |  |  | > 20000 |  |
| CCCc1nn(C)c2c(=O)[nH]c(-c3cc(-c4ccc(C(=O)NO)cn4)ccc3OCC)nc12 | < 0.4 | 4 | 354 | 1870 | 79 |  |  | 0.92 |  |  |
| CCCc1nn(C)c2c(=O)[nH]c(-c3cc(NC4CCN(c5ncc(C(=O)NO)cn5)CC4)ccc3OCC)nc12 | < 0.4 | 5 | 68 | 490 | 441 | 2570 |  | 1.34 | 31 | > 0.6 |
| CCCc1nn(C)c2c(=O)[nH]c(-c3cc(Oc4ccc(C(=O)NO)cc4)ccc3OCC)nc12 | < 0.4 | 23 | 566 | 2250 | 196 |  |  | 3.68 |  |  |
| CCCc1nn(C)c2c(=O)[nH]c(-c3cc(NCC4CCN(c5ncc(C(=O)NO)cn5)CC4)ccc3OCC)nc12 |  | 17 | 118 | 712 | 709 |  |  |  |  | > 0.6 |
| CCCc1nn(C)c2c(=O)[nH]c(-c3cc(-c4ccc(C(=O)NO)nc4)ccc3OCC)nc12 | < 0.4 | 4 | 2360 | > 20000 | 861 |  |  | 1.52 |  |  |
| CCCc1nn(C)c2c(=O)[nH]c(-c3cc(S(=O)(=O)NC4CCN(c5ncc(C(=O)NO)cn5)CC4)ccc3OCC)nc12 | < 0.4 | 0.6 | 57 | 341 | 59 | 11900 | 4950 | 0.1 | 54 |  |
| CCCc1nn(C)c2c(=O)[nH]c(-c3cc(N4CCC5(CCN(c6ncc(C(=O)NO)cn6)CC5)C4)ccc3OCC)nc12 |  | 74 | 443 | 1850 | 1900 |  |  |  |  | > 0.6 |
| CCCc1nn(C)c2c(=O)[nH]c(-c3cc(CN4CCN(c5ncc(C(=O)NO)cn5)CC4)ccc3OCC)nc12 | < 0.4 | 7 | 14 | 89 | 379 |  |  | 0.89 |  | > 1 |
| CCCc1nn(C)c2c(=O)[nH]c(-c3cc(S(=O)(=O)N4CCN(C)CC4)ccc3OCC)nc12 |  |  |  |  |  | > 100000 |  | 2.75 |  |  |
| CCCc1nn(C)c2c(=O)[nH]c(-c3cc(NCCC(=O)NO)ccc3OCC)nc12 |  | 44 | 7080 | > 20000 | 10400 |  |  |  |  |  |
| CCCc1nn(C)c2c(=O)[nH]c(-c3cc(NC4CCN(c5ccc(C(=O)NO)cc5)CC4)ccc3OCC)nc12 |  | 20 | 7810 | 17500 | 1600 |  |  |  |  |  |
| CN1CC(=O)N2[C@H](c3ccc4c(c3)OCO4)c3[nH]c4ccccc4c3C[C@@H]2C1=O |  |  |  |  |  | 60300 | 110000 | 2.68 |  |  |
| CCCc1nn(C)c2c(=O)[nH]c(-c3cc(CC(=O)NO)ccc3OCC)nc12 |  | 19 | > 20000 | > 20000 | > 20000 |  |  |  |  |  |
| CCCc1nn(C)c2c(=O)[nH]c(-c3cc(N4CCC(CCC(=O)NO)CC4)ccc3OCC)nc12 |  | 24 | 603 | 2030 | 1060 |  |  |  |  |  |

Source: ChEMBL document CHEMBL3860059, “Design, Synthesis, and Biological Evaluation of First-in-Class Dual Acting Histone Deacetylases (HDACs) and Phosphodiesterase 5 (PDE5) Inhibitors for the Treatment of Alzheimer's Disease” (J Med Chem, 2016)
